The labels stand for the following.
B1: tRNA (parent)
chain: GUUCCGUUGGCGUAAUGGUAACGCGUCUCCCUCCUAAGGAGAAGACUGCGGGUUCGAGUCCCGUACGGAACG

From the RNAGym collection of RNA variant scans (doi:10.1126/science.aae0568) come the findings set out here.

Variants at the floor of the assay were thinned out. A value given as a limit tells only on which side of the number the result lay.

Variants of B1 are the subject of this data set. Nature of the data set: yeast fitness relative to wild type (ratio to wild type); higher = fitter; tRNA-Arg(CCU), competitive growth, 37 C, YPD. The gist of the method:
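For this measurement, the tRNA-Arg(CCU) gene was varied by chemical synthesis at a 3% per-site mutation rate across 69 sites, and each variant was placed at the native genomic locus in Saccharomyces cerevisiae. The pooled strains went through a 24-hour competition in YPD at 37°C in six parallel replicates, with amplicons from start and end populations read by 100-nucleotide paired-end sequencing. Darwinian fitness relative to wild type followed from the change in each genotype's frequency. Genotypes needed ≥ 100 starting reads, and estimates < 0.5 were set to 0.5.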
As for GUUCCGUUGGCGUAAUGGUAACGCGUCUCCCUCCUAAGGAGAAAAUUGCGGGUUCGACUCCCGUACGGAACG, the yeast fitness was determined as 1.08.
On to GUUCCGUUGGCGUAAUGGUAACGCGUCUCCCUCCUAAGGAGAAAUCUGCGGGUUCGAGUCCGGUACGGAACG, for which the yeast fitness is at most 0.5.
Under GUUCCGUUGGCGUAAUGGUAACGCGUCUCCCUCCUAAGGAGAAAACUGCGGGUUCGAGUCCUGUACGGAACG stands 0.874; under GUUCCGUUGGCGUAAUGGUAACGCGUCUCCCUCCUAAGGAGAAAACUGCGGGUUCGAGUCCGGUACGGAACG, 0.668.
Under GUUCCGUUGGCGUAAUGGUAACGCGUCUCCCUCCUAAGGAGAAAACUGCGGGUUCAAGUCCCGUACGGAACG stands 1.05.
For GUUCCGUUGGCGUAAUGGUAACGCGUCUCCCUCCUAAGGAGAAAACUGCGGAUUCGAGUCACGUACGGAACG the value was 0.565; for GUUCCGUUGGCGUAAUGGUAACGCGUCUCCCUCCUAAGGAGAAAACUGCGGGUUCGAGUCCCGUGCGGAACG, 1.
As to GUUCCGUUGGCGUAAUGGUAACGCGUCUCCCUCCUAAGGAGAAAACUGCGGGUUCGAGUGCCGCACGGAACG, the yeast fitness is at most 0.5.
On to GUUCCGUUGGCGUAAUGGUAACGCGUCUCCCUCCUAAGGAGAAAACUGUGGGUUCGAGUCCCGUACGGCACG, for which the yeast fitness amounted to 0.752.
On to GUUCCGUUGGCGUAAUGGUAACGCGUCUCCCUCCUAAGGAGAAAACUGCGGGUUCGAGUCCCGUACAGAGCG, for which the yeast fitness stood at 0.688.
Turning to GUUCCGUUGGCGUAAUGGUAACGCGUCUCCCUCCUAAGGAGAAAAUUGCGGGUUCGAGUCCCGUACGGACCG, the yeast fitness is 0.809.
For GUUCCGUUGGCGUAAUGGUAACGCGUCUCCCUCCUAAGGAGAACAGUGCGGGUUUGAGUCCCAUACGGAACG the value was at most 0.5; for GUUCCGUUGGCGUAAUGGUAACGCGUCUCCCUCCUAAGGAGAAAACUGCGGGUUCGAGUCCCGUAUGGAACG, 0.86.
For the variant GUUCCGUUGGCGUAAUGGUAACGCGUCUCCCUCCUAAGGAGAAACCUGCGGGAUAGAGCCCUGUACGGAACG, the yeast fitness is at most 0.5.
Turning to GUUCCGUUGGCGUAAUGGUAACGCGUCUCCCUCCUAAGGAGAAAAGUGCCGGAUCGAGUCCCGUACGGAACG, the yeast fitness was at most 0.5.
Under GUUCCGUUGGCGUAAUGGUAACGCGUCUCCCUCCUAAGGAGAACACUGCGGGUUCGAGUCCCGUCCGGAACG stands 0.742; under GUUCCGUUGGCGUAAUGGUAACGCGUCUCCCUCCUAAGGAGAACACUGCGGGUUCGAGUCCCGUGCGGAACG, 1.06; under GUUCCGUUGGCGUAAUGGUAACGCGUCUCCCUCCUAAGGAGAAAACUGCGGAUUCGAGUCCCGUACGGAACG, 0.827.
Under GUUCCGUUGGCGUAAUGGUAACGCGUCUCCCUCCUAAGGAGAAAACUGCGGCUUCGAGUCCCGUACGGAACG stands 0.504.
Under GUUCCGUUGGCGUAAUGGUAACGCGUCUCCCUCCUAAGGAGAAAACUGCGGGUUCGAGUCCCAUACCGAACG stands at most 0.5.
On to GUUCCGUUGGCGUAAUGGUAACGCGUCUCCCUCCUAAGGAGAACACUGCGGGUUGGAGUCCCGUGCGGAACG, for which the yeast fitness came out at 0.555.
For GUUCCGUUGGCGUAAUGGUAACGCGUCUCCCUCCUAAGGAGAAAACUGCGGGUUCGAGUCCCGUACCGAACG the value was 0.71; for GUUCCGUUGGCGUAAUGGUAACGCGUCUCCCUCCUAAGGAGAAAACUGCGGGUUCGAGUCCCGUACAGAACG, 0.887; for GUUCCGUUGGCGUAAUGGUAACGCGUCUCCCUCCUAAGGAGAACAAUGCGGGUUCGAGUCCCGUACGGUACG, 0.726.
As to GUUCCGUUGGCGUAAUGGUAACGCGUCUCCCUCCUAAGGAGAACACUGCGGGUUCGGGUCCCGUACGGAACG, the yeast fitness turned out to be 0.895.
GUUCCGUUGGCGUAAUGGUAACGCGUCUCCCUCCUAAGGAGAACACUGCGGGUUCGCGUCCCGUACGGAACG: the yeast fitness was found to be 0.568.
Under GUUCCGUUGGCGUAAUGGUAACGCGUCUCCCUCCUAAGGAGAACAGUGCGGGUUCGCGUCCCGUACGGAACG stands at most 0.5; under GUUCCGUUGGCGUAAUGGUAACGCGUCUCCCUCCUAAGGAGAAACCUGCGAGUUCGAGUCCCGUACGGAACG, at most 0.5; under GUUCCGUUGGCGUAAUGGUAACGCGUCUCCCUCCUAAGGAGAACAAUGCGGGUUCGAGUCCCGUACGGAACG, 1.01.
For GUUCCGUUGGCGUAAUGGUAACGCGUCUCCCUCCUAAGGAGAACAAUGCGGGUUCCAGUCCCGUACGGAACG the value was 0.543; for GUUCCGUUGGCGUAAUGGUAACGCGUCUCCCUCCUAAGGAGAAAACGGGGGGUGCGAGUCCCGUACGGAACG, at most 0.5; for GUUCCGUUGGCGUAAUGGUAACGCGUCUCCCUCCUAAGGAGAAAACUGCGGGUUCGCGUCCCGUACGGAACG, 0.654.
For GUUCCGUUGGCGUAAUGGUAACGCGUCUCCCUCCUAAGGAGAACACUGUGGGUUCGAGUCCCGUACGGAACG the value was 0.783; for GUUCCGUUGGCGUAAUGGUAACGCGUCUCCCUCCUAAGGAGAACACUGAGGGUUCGAGUCCCGUACGGAACG, 0.625.
On to GUUCCGUUGGCGUAAUGGUAACGCGUCUCCCUCCUAAGGAGAACACUGGGGGUUCGAGUCCCGUACGGAACG, for which the yeast fitness is 0.741.
Take GUUCCGUUGGCGUAAUGGUAACGCGUCUCCCUCCUAAGGAGAACACUGCGGGUUAGAGUCCCGUACGGAACG: the yeast fitness came out at 0.548.
For the variant GUUCCGUUGGCGUAAUGGUAACGCGUCUCCCUCCUAAGGAGAACACUGCGGGUUGGAGUCCCGUACGGAACG, the yeast fitness is 0.596.
With GUUCCGUUGGCGUAAUGGUAACGCGUCUCCCUCCUAAGGAGAAAACUGCGGGUUCGAGACCCGUACGGAACG, the yeast fitness is 0.601.
Under GUUCCGUUGGCGUAAUGGUAACGCGUCUCCCUCCUAAGGAGAAAACUGCGGGUUCGAGCCCCGUACGGAACG stands 0.799; under GUUCCGUUGGCGUAAUGGUAACGCGUCUCCCUCCUAAGGAGAAAAAUGCGGAUUCGAGUCCCGUAUGGAACG, 0.62.
In the case of GUUCCGUUGGCGUAAUGGUAACGCGUCUCCCUCCUAAGGAGAAAACUGCAGGUUCGAGUCCCGUACGGAACG, the yeast fitness amounted to 0.891.
Under GUUCCGUUGGCGUAAUGGUAACGCGUCUCCCUCCUAAGGAGAAAACUGCCGGUUCGAGUCCCGUACGGAACG stands 0.623; under GUUCCGUUGGCGUAAUGGUAACGCGUCUCCCUCCUAAGGAGAAAACUGCGGGUUGGAGUCCCCUACGGAACG, at most 0.5; under GUUCCGUUGGCGUAAUGGUAACGCGUCUCCCUCCUAAGGAGAAAACUGCGGGUUCGAGUCCCGUACGGAGCG, 0.919.
Regarding GUUCCGUUGGCGUAAUGGUAACGCGUCUCCCUCCUAAGGAGAAAACUGCGGGUUCGAGUCCCGUACGGAUCG, the yeast fitness stood at 1.03.
Under GUUCCGUUGGCGUAAUGGUAACGCGUCUCCCUCCUAAGGAGAAAACUGCGGGUUCGAGUCCCGUACGGACCG stands 0.837; under GUUCCGUUGGCGUAAUGGUAACGCGUCUCCCUCCUAAGGAGAAAACUGCGGGUUAGAGUCCCGUACGGAACG, 0.658; under GUUCCGUUGGCGUAAUGGUAACGCGUCUCCCUCCUAAGGAGAAAACUGCGGGUUUGAGUCCCGUACGGAACG, 0.776.
Under GUUCCGUUGGCGUAAUGGUAACGCGUCUCCCUCCUAAGGAGAAAAUUGCGGGUUCGAGUCCCGUACGGAACG stands 0.981; under GUUCCGUUGGCGUAAUGGUAACGCGUCUCCCUCCUAAGGAGAAAACUGCGGGUUAGAGUCCCGUACGGCACG, at most 0.5; under GUUCCGUUGGCGUAAUGGUAACGCGUCUCCCUCCUAAGGAGAAAACUGCGGGUUCGAGUCCCGUACGGCACG, 0.988.
On to GUUCCGUUGGCGUAAUGGUAACGCGUCUCCCUCCUAAGGAGAACACUGCGGGUUCGUGUCCCGAACGCAACG, for which the yeast fitness is at most 0.5.
Turning to GUUCCGUUGGCGUAAUGGUAACGCGUCUCCCUCCUAAGGAGAAAACUGCGGGUUCGAGUCCCGCACGGAACG, the yeast fitness was 0.935.
Turning to GUUCCGUUGGCGUAAUGGUAACGCGUCUCCCUCCUAAGGAGAAAACUGCGGGUUCGAGUUCCGUACCGAACG, the yeast fitness came to 0.545.
For GUUCCGUUGGCGUAAUGGUAACGCGUCUCCCUCCUAAGGAGAAAACUGCGGGUACGAGUCCCGUACGGAACG the value was 0.61; for GUUCCGUUGGCGUAAUGGUAACGCGUCUCCCUCCUAAGGAGAACGCUGCGGGUUCGAGUCCCGUACGGAGCG, 0.695; for GUUCCGUUGGCGUAAUGGUAACGCGUCUCCCUCCUAAGGAGAAAACUGCGGGUCCGAGUCUCGUACGGCACG, 0.627.
For GUUCCGUUGGCGUAAUGGUAACGCGUCUCCCUCCUAAGGAGAAAACUACGGGUUCGAGUCCCGUACGGAACG the value was 0.96.
Regarding GUUCCGUUGGCGUAAUGGUAACGCGUCUCCCUCCUAAGGAGAAAACUGCGGGUUCGAUUCCCGUACGGCACG, the yeast fitness is at most 0.5.
Under GUUCCGUUGGCGUAAUGGUAACGCGUCUCCCUCCUAAGGAGAAAACUGCGGGUUCGAGUACCGUACGGAACG stands 0.585.
For GUUCCGUUGGCGUAAUGGUAACGCGUCUCCCUCCUAAGGAGAAAACUGCGGGUUCGAGUUCCGUACGGAACG the value was 0.798; for GUUCCGUUGGCGUAAUGGUAACGCGUCUCCCUCCUAAGGAGAACACUGCGGGUUCGAGUCCCGUACGGAGCG, 0.954.
As to GUUCCGUUGGCGUAAUGGUAACGCGUCUCCCUCCUAAGGAGAAAACUGCGGGUUCGAGUCUCGUACGGAACG, the yeast fitness came to 1.04.
Under GUUCCGUUGGCGUAAUGGUAACGCGUCUCCCUCCUAAGGAGAAAACUGCGGGUUCGAGUCCCGUACGCAACG stands 0.764.
For GUUCCGUUGGCGUAAUGGUAACGCGUCUCCCUCCUAAGGAGAAAACUGCGGGUUCGAGUCCCGUACGUAACG the value was 0.696; for GUUCCGUUGGCGUAAUGGUAACGCGUCUCCCUCCUAAGGAGAACGCUGCGGGUUCAAGUCCCGUACGGAACG, 1.01; for GUUCCGUUGGCGUAAUGGUAACGCGUCUCCCUCCUAAGGAGAAAACUGCGGGUUCCUGUCCCGUACGGAACG, 0.596.
For the variant GUUCCGUUGGCGUAAUGGUAACGCGUCUCCCUCCUAAGGAGAACACUGUGGGUUCGAGGCCCGUACGGAACG, the yeast fitness is at most 0.5.
For GUUCCGUUGGCGUAAUGGUAACGCGUCUCCCUCCUAAGGAGAACACUGCGGGUUCGAGUCAUGUAUGGAACG the value was at most 0.5; for GUUCCGUUGGCGUAAUGGUAACGCGUCUCCCUCCUAAGGAGAACUCUGCGGGUUCGAGUCCCGUACGGAACG, 0.905; for GUUCCGUUGGCGUAAUGGUAACGCGUCUCCCUCCUAAGGAGAACCCUGCGGGUUCGAGUCCCGUACGGAACG, 0.97.
Under GUUCCGUUGGCGUAAUGGUAACGCGUCUCCCUCCUAAGGAGAAAACUGAGGGUUCGAGUCCCGUACGGAACG stands 0.635; under GUUCCGUUGGCGUAAUGGUAACGCGUCUCCCUCCUAAGGAGAAAACUGUGGGUUCGAGUCCCGUACGGAACG, 1.04.
For GUUCCGUUGGCGUAAUGGUAACGCGUCUCCCUCCUAAGGAGAACACUGCGGGUUGGAGUCCCGUACGGUACG the value was 0.746; for GUUCCGUUGGCGUAAUGGUAACGCGUCUCCCUCCUAAGGAGAAAACUGCGGGUACGAGUCCCGUACGGAUCG, 0.549.
